Assay results as given in PMC5059843 (Molecular pharmaceutics, 2016).
Where “and” joins values, the source holds several entries; their conditions need not be identical. Identical values can stand only once. Like-named read-outs stand apart in the source and are kept apart here.

Key:
CYP3A4 [1] = target: T1, CYP3A4 (Homo sapiens, UniProt P08684); test: In vitro TDI assay in pooled HLM; type: biochemical
[2] = Rat plasma equilibrium dialysis; type: in vitro ADME; settings: pH 7.4
In short: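 Rat plasma spiked with test compound to a final 2 μM. Dialysed in a 96-well equilibrium dialyser, plasma on one side and blank phosphate buffer (pH 7.4) on the other. Incubated 20 h at 37 °C under 5% CO2. The unbound fraction was determined from the two sides.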

rat CYP3A = type: biochemical
[3] = Rat pharmacokinetics of PPT alone; type: in vivo
CYP3A4 [4] = target: T1, CYP3A4; test: Spectral MIC formation in CYP3A4 baculosomes, SVD and kinetic modeling; type: biochemical
CYP3A4 [5] = target: T1, CYP3A4; type: biochemical
CYP3A4 [6] = target: T1, CYP3A4; test: Stopped-flow binding kinetics of ligand to purified CYP3A4; settings: for k2: dissociation rate from KS=k2/k1
[7] = 3A4 baculosomes, Figure 3 scheme
[8] = baculosomes, end of kinetic experiment (~30 min), 100 μM PPT

T1 sequence (P08684 whole entry): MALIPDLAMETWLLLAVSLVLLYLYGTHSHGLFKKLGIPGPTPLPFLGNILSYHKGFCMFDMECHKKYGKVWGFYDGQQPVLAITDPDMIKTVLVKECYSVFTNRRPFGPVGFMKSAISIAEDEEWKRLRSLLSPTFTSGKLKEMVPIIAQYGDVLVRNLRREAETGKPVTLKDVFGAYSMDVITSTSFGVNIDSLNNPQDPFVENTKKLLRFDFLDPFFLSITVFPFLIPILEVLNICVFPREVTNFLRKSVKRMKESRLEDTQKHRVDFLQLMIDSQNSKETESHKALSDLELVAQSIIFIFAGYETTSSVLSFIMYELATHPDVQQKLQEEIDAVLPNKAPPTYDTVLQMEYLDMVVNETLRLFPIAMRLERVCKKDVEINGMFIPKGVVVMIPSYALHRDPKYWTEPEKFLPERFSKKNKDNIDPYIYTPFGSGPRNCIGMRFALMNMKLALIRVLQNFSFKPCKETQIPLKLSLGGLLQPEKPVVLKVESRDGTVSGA

For COc1cc([C@@H]2c3cc4c(cc3[C@H](O)[C@H]3COC(=O)[C@H]23)OCO4)cc(OC)c1OC [PPT, Podophyllotoxin], the k3 (CYP3A4 [1]; Q model) was 95.3 ± 1.7 min⁻¹, the k5 (CYP3A4 [1]; Q model) was 3.89e+07 ± 1.63e+07 M⁻¹ s⁻¹ and the k7 (CYP3A4 [1]; Q model) was 0.23 ± 0.07 min⁻¹. For the same molecule, the k8 (CYP3A4 [1]; Q model) was 0.081 ± 0.012 min⁻¹, the k10 (CYP3A4 [1]; Q model) was 0.011 ± 0.001 min⁻¹ and the α (CYP3A4 [1]; Q model) was 0.21 ± 0.08. It also gave a k5 (CYP3A4 [1]; QI model) of 5.618e+07 ± 2.612e+07 M⁻¹ s⁻¹, a k8 (CYP3A4 [1]; QI model) of 0.15 ± 0.04 min⁻¹ and a k9 (CYP3A4 [1]; QI model) of 0.011 ± 0.001 min⁻¹. For the same molecule, the k10 (CYP3A4 [1]; QI model) was 0.017 ± 006 min⁻¹, the α (CYP3A4 [1]; QI model) was 0.16 ± 0.07 and the k3 (CYP3A4 [1]; QI model (ESI-QI scheme, Figure 5a)) was 94.9 ± 1.6 min⁻¹. The k7 (CYP3A4 [1]; QI model, Fe3+:carbene formation) was 0.50 ± 0.23 min⁻¹, the fraction unbound at 20 h, 2 μM [2] was 0.044 ± 0.006 and the k6/KI2 (rat CYP3A) was 6.1e+07 ± 1.68e+07 M⁻¹ s⁻¹. The k7 (rat CYP3A) was 0.12 ± 0.02 min⁻¹ and 0.11 ± 0.02 min⁻¹, the “mean Cmax,unbound” value ([3]; PPT alone, 2-compartmental model) was 0.17 µM and the Cmax ([3]; male, Sprague-Dawley, plasma) was 3.94 µM. For the same molecule, the half-life ([3]; male, Sprague-Dawley, plasma) was 37 min, the “k3 (Fe3+:carbene formation)” value (CYP3A4 [4]; 3A4 baculosomes, 100 μM PPT, Figure 3 scheme, footnote b: fixed value) was 1.8 min⁻¹ and the “k4 (carbene release, enzyme regeneration)” value (CYP3A4 [4]; [7]) was 0.0780 ± 0.0186 min⁻¹. For the same molecule, the “k5 (reduction to Fe2+:carbene)” value (CYP3A4 [4]; [7]) was 0.0804 ± 0.0228 min⁻¹, the “k6 (P420 formation from EI)” value (CYP3A4 [4]; [7]) was 0.1224 ± 0.0252 min⁻¹ and the “k7 (P420 degradation)” value (CYP3A4 [4]; [7]) was 0.0636 ± 0.0048 min⁻¹. The “fraction of total P450 as free P450” value (CYP3A4 [4]; [8]) was 15.0 ± 0.8%, the “fraction of total P450 in the inactivated form (Fe2+:carbene)” value (CYP3A4 [4]; [8]) was 52.0 ± 5.8% and the “enzyme regeneration through carbene release, baculosomes versus HLM” value (CYP3A4 [4]; faster in baculosomes than in HLM) was “about 3 fold”. For the same molecule, the “k4 (carbene release, enzyme regeneration)” value (CYP3A4 [5]; HLM, Figure 3 scheme) was 0.0195 ± 0.000 min⁻¹, the “k6 (P420 formation from EI)” value (CYP3A4 [5]; HLM, Figure 3 scheme) was 0.0506 ± 0.0401 min⁻¹ and the “k7 (P420 degradation)” value (CYP3A4 [5]; HLM, Figure 3 scheme) was 0 min⁻¹. The “k3 (Fe3+:carbene formation)” value (CYP3A4 [5]; HLM, Figure 3 scheme, listed as carries footnote b: fixed value) was 1.134 ± 0.156 min⁻¹, the “fraction of cytochrome P450 in the Fe2+:carbene form” value (CYP3A4 [5]; HLM, end of the experiments) was 17.2 ± 2.2% and the “fraction of cytochrome P450 in the P420 form” value (CYP3A4 [5]; HLM, end of the experiments) was 24.0 ± 2.1%. For the same molecule, the “fraction of cytochrome P450 in the free form” value (CYP3A4 [5]; HLM, end of the experiments) was 40.7 ± 7.3%, the “net rate constant for Fe2+:carbene formation (enzyme inactivation)” value (CYP3A4 [5]; spectral MIC formation experiments in HLM) was 0.020 min⁻¹ and the k2 (CYP3A4 [6]; used for 3A4 baculosomes model) was 10600 min⁻¹. The k2 (CYP3A4 [6]; used for HLM model) was 10600 min⁻¹, the “experimentally determined on-rate (k1) used in the TDI model” value (CYP3A4 [6]; fixed in the TDI model fitting) was 270 µM/s and the k1 (CYP3A4 [6]; from binding kinetic experiment, used for HLM model) was 1080 min⁻¹.
